Assays:
Raji [1] = experiment: Survival of Raji cells at 16 nmol by trypan blue staining method; assay type: functional, Homo sapiens
How it was run: (§1)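 Raji cells (EBV genome-carrying, non-producer) grown to 10⁶ cells/mL, centrifuged, resuspended in RPMI 1640 with 10% FCS, 4 mM n-butyric acid and 32 pmol TPA (20 ng/mL), plus test compound in DMSO (32, 16, 3.2 or 0.32 nmol; 1000–10 mol ratio/TPA). Incubated 37 °C, 48 h; viability counted by hemocytometer with Trypan Blue; ≥60% survival required.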

Human gammaherpesvirus 4 [2] = experiment: TPA-induced EBV early antigen activation in Raji cells at 0.32 nmol relative to control
Raji [3] = experiment: Survival of Raji cells at 32 nmol by trypan blue staining method; assay type: functional, Homo sapiens; how it was run: as §1
Human gammaherpesvirus 4 [4] = experiment: TPA-induced EBV early antigen activation in Raji cells at 3.2 nmol relative to control
Raji [5] = experiment: Survival of Raji cells at 3.2 nmol by trypan blue staining method; assay type: functional, Homo sapiens; how it was run: as §1
Raji [6] = experiment: Survival of Raji cells at 0.32 nmol by trypan blue staining method; assay type: functional, Homo sapiens; how it was run: as §1
Human gammaherpesvirus 4 [7] = experiment: TPA-induced EBV early antigen activation in Raji cells at 16 nmol relative to control
Human gammaherpesvirus 4 [8] = experiment: TPA-induced EBV early antigen activation in Raji cells at 32 nmol relative to control
Mus musculus [9] = species on record: Mus musculus; experiment: Inhibition of TPA-induced skin tumor in SENCAR mouse assessed as reduction of skin papilloma at 85 nmol after 10 weeks; assay type: functional; parameters: scale not given: the % may be the effect or the level left
Mus musculus [10] = species on record: Mus musculus; experiment: Inhibition of TPA-induced skin tumor in SENCAR mouse assessed as reduction of skin papilloma at 85 nmol after 20 weeks; assay type: functional; parameters: scale not given: the % may be the effect or the level left

SMILES	Survival (Raji [1]) [%]	EBV-EA activation (Human gammaherpesvirus 4 [2]) [%]	Survival (Raji [3]) [%]	EBV-EA activation (Human gammaherpesvirus 4 [4]) [%]	Survival (Raji [5]) [%]	Survival (Raji [6]) [%]	EBV-EA activation (Human gammaherpesvirus 4 [7]) [%]	EBV-EA activation (Human gammaherpesvirus 4 [8]) [%]	Activity (Mus musculus [9]) [%]	Activity (Mus musculus [10]) [%]
COc1cc(/C=C/Cc2ccc(O)c(O)c2OC)ccc1OC(C)=O	>80	100	60	74	>80	>80	36.1	9.4	–	–
COc1ccc(C/C=C/c2ccccc2)c(OC)c1O	>80	100	60	76.9	>80	>80	41.2	14.1	–	–
COc1cc(/C=C/Cc2ccc(O)c(O)c2OC)ccc1O	>80	95.7	60	70.2	>80	>80	43.7	7.5	–	–
COc1cc(/C=C/Cc2ccc(OC)c(OCC=C(C)C)c2O)ccc1O	>80	87.1	70	64.2	>80	>80	28.3	0	–	–
COc1cc(/C=C/Cc2ccc(OC)c(O)c2OCC=C(C)C)ccc1O	>80	88.1	70	63.2	>80	>80	27.8	0	–	–
COc1ccc(C/C=C/c2ccccc2)c(O)c1	>80	100	60	73.7	>80	>80	45.1	20.7	–	–
COc1c(C/C=C/c2ccccc2)ccc(O)c1C/C=C/c1ccccc1	>80	100	60	68.2	>80	>80	41.5	12.8	–	–
COc1cc(O)ccc1C/C=C/c1ccccc1	>80	100	60	73.2	>80	>80	44.7	18.1	–	–
COc1ccc(C/C=C/c2ccccc2)c(O)c1O	>80	100	60	71.5	>80	>80	42.5	10.8	–	–
COc1ccc(C/C=C/c2ccccc2)c(O)c1OC	>80	100	60	76.2	>80	>80	45.5	13.3	–	–
COc1c(C/C=C/c2ccccc2)cc(C/C=C/c2ccccc2)c(O)c1OC	>80	100	60	75.6	>80	>80	46.4	15.9	–	–
COc1c(C/C=C/c2ccccc2)cc(C/C=C/c2ccccc2)c(OC)c1OC	>80	100	60	75.2	>80	>80	39.8	12.6	–	–
COc1c(C/C=C/c2ccccc2)ccc(OCC=C(C)C)c1OC	>80	91.5	70	68.2	>80	>80	29.8	0	–	–
COc1cc(/C=C/Cc2ccc(OC)c(O)c2O)ccc1O	>80	95.7	60	73.2	>80	>80	45.5	8.7	–	–
COc1cc(/C=C/Cc2ccc(OC)c(OCC=C(C)C)c2OCC=C(C)C)ccc1OCC=C(C)C	>80	83.3	70	61.5	>80	>80	23.6	0	–	–
COc1cc(/C=C/Cc2ccc(OC)c(O)c2O)ccc1OC(C)=O	>80	100	60	74.6	>80	>80	37.6	10	–	–
COc1cccc(O)c1C/C=C/c1ccccc1	>80	100	60	70.5	>80	>80	43.7	18.3	–	–
COc1ccc(C/C=C/c2ccccc2)c(OCC=C(C)C)c1	>80	91.7	70	67.8	>80	>80	29.9	0	–	–
COc1cccc(OCC=C(C)C)c1C/C=C/c1ccccc1	>80	92.7	70	68.9	>80	>80	30.8	0	–	–
COc1cc(OCC=C(C)C)ccc1C/C=C/c1ccccc1	>80	87.6	70	65.2	>80	>80	29.3	0	–	–
COc1ccc(C/C=C/c2ccccc2)c(O)c1OCC=C(C)C	>80	90.8	70	65.6	>80	>80	30.6	0	–	–
COc1cc(/C=C/Cc2ccc(OC)c(OCC=C(C)C)c2O)ccc1OCC=C(C)C	>80	89.1	70	68.6	>80	>80	27.5	0	87	53
COc1ccc(C/C=C/c2ccccc2)c(OCC=C(C)C)c1O	>80	90.6	70	64.5	>80	>80	27.6	0	–	–
COc1c(C/C=C/c2ccccc2)ccc(OCC=C(C)C)c1OCC=C(C)C	>80	88.9	70	64.5	>80	>80	22.6	0	–	30
COc1c(O)ccc(C/C=C/c2ccccc2)c1OC	>80	100	60	74	>80	>80	44.3	12.5	–	–
COc1ccc(C/C=C/c2ccccc2)c(OC)c1OC	>80	100	60	76.6	>80	>80	41.5	14.2	–	–
COc1ccc(C/C=C/c2ccccc2)c(OCC=C(C)C)c1OCC=C(C)C	>80	88.6	70	62.2	>80	>80	24.6	0	–	–
COc1cc(/C=C/C(=O)CC(=O)/C=C/c2ccc(O)c(OC)c2)ccc1O [CURCUMIN]	>80	100	60	81.7	>80	>80	22.8	0	–	–
COc1c(C/C=C/c2ccccc2)ccc(O)c1O [HYDROXYOBUSTYRENE]	>80	100	60	71	>80	>80	41.3	10.2	–	–
